Measurements taken from BindingDB's records for doi:10.1021/jm00019a014 (University of Ghent, 1995).

How the values were obtained:
[1] = biological target: glycosomal glyceraldehyde-3-phosphate dehydrogenase (GAPDH); test: Inhibition of glyceraldehyde-3-phosphate dehydrogenase in Trypanosoma brucei
Outline: (§1)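 Enzyme sources: human erythrocyte GAPDH, glycosomal GAPDH from T. brucei, and glycosomal GAPDH from L. mexicana. IC50 is the inhibitor concentration at which 50% of enzyme activity remains. Poorly soluble compounds were not tested above their solubility limit, and the remaining activity at that level was recorded instead.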

[2] = biological target: glyceraldehyde-3-phosphate dehydrogenase (glycosomal GAPDH per title); test: TInhibition of glyceraldehyde-3-phosphate dehydrogenase in Leishmania mexicana; outline: as §1

Row | IC50 [1] | IC50 [2] | Structure (SMILES)
1 | > 10 mM | > 10 mM | Nc1ncnc2c1ncn2C1OC(CO)C(O)C1NCc1ccccc1 (stereo unspecified) [5-(6-Amino-purin-9-yl)-4-benzylamino-2-hydroxymethyl-tetrahydro-furan-3-ol]
2 | > 10 mM | > 10 mM | COc1cccc(C(=O)NC2C(O)C(CO)OC2n2cnc3c(N)nc(C)nc32)c1 (stereo unspecified) [N-[2-(6-Amino-2-methyl-purin-9-yl)-4-hydroxy-5-hydroxymethyl-tetrahydro-furan-3-yl]-3-methoxy-benzamide]
3 | > 10 mM | > 10 mM | CC(C)COC(=O)NC1C(O)C(CO)OC1n1cnc2c(N)ncnc21 (stereo unspecified) [[2-(6-Amino-purin-9-yl)-4-hydroxy-5-hydroxymethyl-tetrahydro-furan-3-yl]-carbamic acid isobutyl ester]
